Experimental data as given in ChEMBL document CHEMBL2176871, “Development of ligands at γ-aminobutyrric acid type A (GABAA) receptor subtype as new agents for pain relief” (Bioorg Med Chem, 2011).
One block for each molecule: values may come before it. Activity calls are given as the source filed them.

Assays:
Mus musculus [1] = test: Analgesic activity in Swiss albino mouse abdominal constriction model assessed as decrease in number of acetic acid-induced writhing at 10 to 30 mg/kg, po after 30 mins; type: functional, organism-based; conditions: Abdomen
Method in brief: (§1)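 Male Swiss albino mice (23–30 g). Compounds given po in 1% CMC vehicle 30 min before the test. Acetic acid 0.6% injected i.p. at 10 ml/kg. Stretching movements were counted for 10 min, starting 5 min after the acetic acid injection. 8–15 mice per group.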

Rattus norvegicus [2] = test: Antinociceptive activity in Sprague-Dawley rat mononeuropathy pain model assessed as increase in injured paw pressure at 30 mg/kg, po after 45 mins by paw pressure test relative to non-treated control; type: functional
Method in brief: (§2)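 Chronic constriction injury: loose ligatures placed on the common sciatic nerve under chloral hydrate; contralateral sham dissection. Tested 14 days after surgery. Paw pressure applied at 32 g/s; threshold taken as the force causing the first struggle; cut-off 250 g; pretest outliers (<40 g or >75 g) excluded. Oral dosing in 10 ml/kg; read at 15, 30 and 45 min; compared with a CMC-treated group.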

Bos taurus = species on record: Bos taurus; test: Displacement of [3H]Ro151788 from GABA(A)/BzR in bovine cerebral cortex membrane at 10 uM; type: cell membranes
Method in brief: (§3)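 Bovine cerebral cortex membranes in 50 mM Tris-citrate pH 7.4; [3H]flumazenil displacement. Compounds first tested at a fixed 10 µM; Ki determined only when inhibition exceeded 80%, using at least six concentrations. Five experiments run in triplicate; IC50 obtained by iterative curve fitting and converted to Ki with the Cheng–Prusoff equation.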

Rattus norvegicus [3] = test: Antinociceptive activity in Sprague-Dawley rat mononeuropathy pain model assessed as increase in injured paw pressure at 3 mg/kg, po after 30 mins by paw pressure test relative to non-treated control; type: functional; method in brief: as §2
Mus musculus [4] = test: Antihyperalgesic activity Swiss albino mouse […] assessed as licking latency time at 30 mg/kg, po after 15 mins by hot plate test (reference value: 14.9 +/- 1.1 secs); type: functional
Method in brief: (§4)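 Hot plate at 52.5 ± 0.1 °C in non-diabetic male Swiss mice. Latency to licking of fore or hind paws was timed before dosing and every 15 min up to 60 min after oral dosing. Mice with pretest latencies below 12 s or above 18 s were excluded. Cut-off was 45 s.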

Rattus norvegicus [5] = test: Antinociceptive activity in Sprague-Dawley rat mononeuropathy pain model assessed as increase in injured paw pressure at 30 mg/kg, po after 30 mins by paw pressure test relative to non-treated control; type: functional; method in brief: as §2
Mus musculus [6] = test: Antihyperalgesic activity against streptozotocin-induced hyperalgesia in Swiss albino mouse […] assessed as licking latency time at 30 mg/kg, po after 30 mins by hot plate test (reference value: 10.4 +/- 0.8 secs); type: functional
Mus musculus [7] = test: Antihyperalgesic activity Swiss albino mouse […] assessed as licking latency time at 30 mg/kg, po after 30 mins by hot plate test (reference value: 14.9 +/- 1.1 secs); type: functional; method in brief: as §4
Rattus norvegicus [8] = test: Antinociceptive activity in Sprague-Dawley rat mononeuropathy pain model assessed as increase in injured paw pressure at 10 mg/kg, po after 30 mins by paw pressure test relative to non-treated control; type: functional; method in brief: as §2
Mus musculus [9] = test: Antihyperalgesic activity against streptozotocin-induced hyperalgesia in Swiss albino mouse […] assessed as licking latency time at 30 mg/kg, po after 60 mins by hot plate test (reference value: 10.4 +/- 0.8 secs); type: functional
Rattus norvegicus [10] = test: Antinociceptive activity in Sprague-Dawley rat mononeuropathy pain model assessed as increase in injured paw pressure at 10 mg/kg, po after 15 mins by paw pressure test relative to non-treated control; type: functional; method in brief: as §2
Rattus norvegicus [11] = test: Toxicity in Sprague-Dawley rat mononeuropathy pain model assessed as effect on contralateral paw pressure at 10 mg/kg, po after 45 mins by paw pressure test; type: organism-based; set-up: dose 10 mg/kg, route oral; conditions: in vivo, 0.75 h
Method in brief: (§5)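 Same sciatic-ligation rat model, 14 days after surgery. Threshold measured on the non-operated contralateral hind paw by analgesimeter at 32 g/s; first-struggle endpoint; 250 g cut-off; pretest rats outside 40–75 g rejected. Compound given po in 10 ml/kg; readings at 15, 30 and 45 min.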

Mus musculus [12] = test: Anxiolytic-like activity in Swiss albino mouse at 10 mg/kg, po after 30 mins by light/dark box test; type: functional, organism-based; set-up: dose 10 mg/kg
Method in brief: (§6)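 Male Swiss mice tested in a two-compartment light/dark box. Transfers between compartments and time spent in the lit side recorded. Compound given po 30 min before testing, in 10 ml/kg; flumazenil given i.p. for antagonism; 8 mice per group.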

Rattus norvegicus [13] = test: Toxicity in Sprague-Dawley rat mononeuropathy pain model assessed as effect on contralateral paw pressure at 30 mg/kg, po after 30 mins by paw pressure test; type: organism-based; set-up: dose 30 mg/kg, route oral; conditions: in vivo, 0.5 h; method in brief: as §5
Rattus norvegicus [14] = test: Antinociceptive activity in Sprague-Dawley rat mononeuropathy pain model assessed as increase in injured paw pressure at 30 mg/kg, po after 15 mins by paw pressure test relative to non-treated control; type: functional; method in brief: as §2
[15] = Displacement of [3H]Ro151788 from GABA(A)/BzR in bovine cerebral cortex membrane; type: cell membranes, Bos taurus; method in brief: as §3
Rattus norvegicus [16] = test: Toxicity in Sprague-Dawley rat mononeuropathy pain model assessed as effect on contralateral paw pressure at 30 mg/kg, po after 45 mins by paw pressure test; type: organism-based; set-up: dose 30 mg/kg, route oral; conditions: in vivo, 0.75 h; method in brief: as §5
Rattus norvegicus [17] = test: Toxicity in Sprague-Dawley rat mononeuropathy pain model assessed as effect on contralateral paw pressure at 10 mg/kg, po after 15 mins by paw pressure test; type: organism-based; set-up: dose 10 mg/kg, route oral; conditions: in vivo, 0.25 h; method in brief: as §5
Rattus norvegicus [18] = test: Toxicity in Sprague-Dawley rat mononeuropathy pain model assessed as effect on contralateral paw pressure at 3 mg/kg, po after 30 mins by paw pressure test; type: organism-based; set-up: dose 3 mg/kg, route oral; conditions: in vivo, 0.5 h; method in brief: as §5
Rattus norvegicus [19] = test: Toxicity in Sprague-Dawley rat mononeuropathy pain model assessed as effect on contralateral paw pressure at 10 mg/kg, po after 30 mins by paw pressure test; type: organism-based; set-up: dose 10 mg/kg, route oral; conditions: in vivo, 0.5 h; method in brief: as §5
Mus musculus [20] = test: Antihyperalgesic activity Swiss albino mouse […] assessed as licking latency time at 30 mg/kg, po after 60 mins by hot plate test (reference value: 14.9 +/- 1.1 secs); type: functional; method in brief: as §4
Rattus norvegicus [21] = test: Antinociceptive activity in Sprague-Dawley rat mononeuropathy pain model assessed as increase in injured paw pressure at 3 mg/kg, po after 15 mins by paw pressure test relative to non-treated control; type: functional; method in brief: as §2
Rattus norvegicus [22] = test: Antinociceptive activity in Sprague-Dawley rat mononeuropathy pain model assessed as increase in injured paw pressure at 3 mg/kg, po after 45 mins by paw pressure test relative to non-treated control; type: functional; method in brief: as §2
Rattus norvegicus [23] = test: Toxicity in Sprague-Dawley rat mononeuropathy pain model assessed as effect on contralateral paw pressure at 3 mg/kg, po after 45 mins by paw pressure test; type: organism-based; set-up: dose 3 mg/kg, route oral; conditions: in vivo, 0.75 h; method in brief: as §5
Rattus norvegicus [24] = test: Toxicity in Sprague-Dawley rat mononeuropathy pain model assessed as effect on contralateral paw pressure at 3 mg/kg, po after 15 mins by paw pressure test; type: organism-based; set-up: dose 3 mg/kg, route oral; conditions: in vivo, 0.25 h; method in brief: as §5
Mus musculus [25] = test: Antihyperalgesic activity against streptozotocin-induced hyperalgesia in Swiss albino mouse […] assessed as licking latency time at 30 mg/kg, po after 45 mins by hot plate test (reference value: 10.4 +/- 0.8 secs); type: functional
Rattus norvegicus [26] = test: Antinociceptive activity in Sprague-Dawley rat mononeuropathy pain model assessed as increase in injured paw pressure at 10 mg/kg, po after 45 mins by paw pressure test relative to non-treated control; type: functional; method in brief: as §2
Mus musculus [27] = test: Anticonvulsant activity in Swiss albino mouse […] assessed as protection against intraperitoneally administered pentylenetetrazol-induced seizures at 30 mg/kg, po after 30 mins; type: functional
Method in brief: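 Male Swiss albino mice. Compounds given po and PTZ 90 mg/kg injected 30 min later; PTZ was dissolved in 0.9% NaCl saline. Clonic generalized convulsions were recorded over 30 min. Each value is the mean of 10 mice. The methods give the PTZ route as s.c. and the table footnote gives it as ip.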

Mus musculus [28] = test: Antihyperalgesic activity against streptozotocin-induced hyperalgesia in Swiss albino mouse […] assessed as licking latency time at 30 mg/kg, po after 15 mins by hot plate test (reference value: 10.4 +/- 0.8 secs); type: functional
Mus musculus [29] = test: Antihyperalgesic activity Swiss albino mouse […] assessed as licking latency time at 30 mg/kg, po after 45 mins by hot plate test (reference value: 14.9 +/- 1.1 secs); type: functional; method in brief: as §4
Rattus norvegicus [30] = test: Toxicity in Sprague-Dawley rat mononeuropathy pain model assessed as effect on contralateral paw pressure at 30 mg/kg, po after 15 mins by paw pressure test; type: organism-based; set-up: dose 30 mg/kg, route oral; conditions: in vivo, 0.25 h; method in brief: as §5
Mus musculus [31] = test: Antihyperalgesic activity Swiss albino mouse […] assessed as licking latency time at 30 mg/kg, po after 60 mins by hot plate test (reference value: 17.1 +/- 0.71 secs); type: functional; method in brief: as §4
Mus musculus [32] = test: Antihyperalgesic activity Swiss albino mouse […] assessed as licking latency time at 30 mg/kg, po after 45 mins by hot plate test (reference value: 17.1 +/- 0.71 secs); type: functional; method in brief: as §4
Mus musculus [33] = test: Antihyperalgesic activity against streptozotocin-induced hyperalgesia in Swiss albino mouse […] assessed as licking latency time at 30 mg/kg, po after 45 mins by hot plate test (reference value: 9.7 +/- 0.8 secs); type: functional
Mus musculus [34] = test: Antihyperalgesic activity against streptozotocin-induced hyperalgesia in Swiss albino mouse […] assessed as licking latency time at 30 mg/kg, po after 60 mins by hot plate test (reference value: 9.7 +/- 0.8 secs); type: functional
Mus musculus [35] = test: Antihyperalgesic activity against streptozotocin-induced hyperalgesia in Swiss albino mouse […] assessed as licking latency time at 30 mg/kg, po after 30 mins by hot plate test (reference value: 9.7 +/- 0.8 secs); type: functional
Mus musculus [36] = test: Anxiolytic-like activity in Swiss albino mouse at 30 mg/kg, po after 30 mins by light/dark box test; type: functional, organism-based; set-up: dose 30 mg/kg; method in brief: as §6
Mus musculus [37] = test: Antihyperalgesic activity Swiss albino mouse […] assessed as licking latency time at 30 mg/kg, po after 15 mins by hot plate test (reference value: 17.1 +/- 0.71 secs); type: functional; method in brief: as §4
Mus musculus [38] = test: Antihyperalgesic activity Swiss albino mouse […] assessed as licking latency time at 30 mg/kg, po after 30 mins by hot plate test (reference value: 17.1 +/- 0.71 secs); type: functional; method in brief: as §4
Mus musculus [39] = test: Analgesic activity in Swiss albino mouse abdominal constriction model assessed as decrease in number of acetic acid-induced writhing at 30 to 60 mg/kg, po after 30 mins; type: functional, organism-based; conditions: Abdomen; method in brief: as §1
Mus musculus [40] = test: Antihyperalgesic activity against streptozotocin-induced hyperalgesia in Swiss albino mouse […] assessed as licking latency time at 30 mg/kg, po after 15 mins by hot plate test (reference value: 9.7 +/- 0.8 secs); type: functional

- inhibition (Bos taurus): > 80%
- Ki [15]: 0.109 nM
SMILES: [O-][n+]1nc2c(I)cnn2c2cc(NCc3ccccc3)ccc21
- Activity (Mus musculus [1]): inactive
- Activity (Rattus norvegicus [2]): 38.1 g
- Activity (Rattus norvegicus [3]): 33.8 g
- Time (Mus musculus [4]): 16.3 s
- Activity (Rattus norvegicus [5]): 42.3 g
- Time (Mus musculus [6]): 16.4 s
- Time (Mus musculus [7]): 16.9 s
- Activity (Rattus norvegicus [8]): 44.8 g
- Time (Mus musculus [9]): 17.9 s
- Activity (Rattus norvegicus [10]): 49.5 g
- Activity (Rattus norvegicus [11]): 61.2 g
- Activity (Mus musculus [12]): Active
- Activity (Rattus norvegicus [13]): 58.9 g
- Activity (Rattus norvegicus [14]): 46.4 g
- Activity (Rattus norvegicus [16]): 62.2 g
- Activity (Rattus norvegicus [17]): 64.8 g
- Activity (Rattus norvegicus [18]): 59.5 g
- Activity (Rattus norvegicus [19]): 61.5 g
- Time (Mus musculus [20]): 16.3 s
- Activity (Rattus norvegicus [21]): 41.4 g
- Activity (Rattus norvegicus [22]): 31.2 g
- Activity (Rattus norvegicus [23]): 60.7 g
- Activity (Rattus norvegicus [24]): 62.3 g
- Time (Mus musculus [25]): 17.3 s
- Activity (Rattus norvegicus [26]): 36.7 g
- Activity (Mus musculus [27]): 10%
- Time (Mus musculus [28]): 16.6 s
- Time (Mus musculus [29]): 15.8 s
- Activity (Rattus norvegicus [30]): 61.7 g

- inhibition (Bos taurus): > 80%
- Ki [15]: 2.58 nM
SMILES: Cc1cnn2c1n[n+]([O-])c1ccc(NCc3ccccc3)cc12
- Time (Mus musculus [31]): 17.8 s
- Activity (Rattus norvegicus [2]): 28.5 g
- Time (Mus musculus [32]): 18.3 s
- Activity (Rattus norvegicus [5]): 27 g
- Time (Mus musculus [33]): 10.2 s
- Activity (Rattus norvegicus [13]): 63.2 g
- Activity (Rattus norvegicus [14]): 27.4 g
- Activity (Rattus norvegicus [16]): 62.5 g
- Time (Mus musculus [34]): 11.7 s
- Time (Mus musculus [35]): 11.3 s
- Activity (Mus musculus [27]): 10%
- Activity (Mus musculus [36]): Active
- Time (Mus musculus [37]): 6.8 s
- Time (Mus musculus [38]): 18.2 s
- Activity (Mus musculus [39]): inactive
- Activity (Rattus norvegicus [30]): 61.5 g
- Time (Mus musculus [40]): 9.6 s
